# In the library only some 5.4% were active in any assay of this set; here they are far more common.
# E coli WT exp = blocks growth of wild type E. coli BW25113 | growth inhibition, % at 100 µM | hit rate 0.15% among 98,000 | OD600 absorbance;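 active = growth inhibition above about 50% at one test dose, limit read from the data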;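 note: growth measured after 20 h incubation at 37 °C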
# HePTP inh = inhibitors of human HePTP phosphatase. recombinant HePTP phosphatase activity, OD absorbance. inhibition, % at 20 µM. hit rate 0.64% among 110,000; in the data active = inhibition above about 50%
# PLAP act = activators of human placental alkaline phosphatase; activation fold at 20 µM; P05187; hit rate 1.2% among 96,000; purified PLAP enzyme, luminescent substrate read-out; hits give high values; in the data active = activation fold above about 2
# Target sequence (P05187 whole entry, looked up): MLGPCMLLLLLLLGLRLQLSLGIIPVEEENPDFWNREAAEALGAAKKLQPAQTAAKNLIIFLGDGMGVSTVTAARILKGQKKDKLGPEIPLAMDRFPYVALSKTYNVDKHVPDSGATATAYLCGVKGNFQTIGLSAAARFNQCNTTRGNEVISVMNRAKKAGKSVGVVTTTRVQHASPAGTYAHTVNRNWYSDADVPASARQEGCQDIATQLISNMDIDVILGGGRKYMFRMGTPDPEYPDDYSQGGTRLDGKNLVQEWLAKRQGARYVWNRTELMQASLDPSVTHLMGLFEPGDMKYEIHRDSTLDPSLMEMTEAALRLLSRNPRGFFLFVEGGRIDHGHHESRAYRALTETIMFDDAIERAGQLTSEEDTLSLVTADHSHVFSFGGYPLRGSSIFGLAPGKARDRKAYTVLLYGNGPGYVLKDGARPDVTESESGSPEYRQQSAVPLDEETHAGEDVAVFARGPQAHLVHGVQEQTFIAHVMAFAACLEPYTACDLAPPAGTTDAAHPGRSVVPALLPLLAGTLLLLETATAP
# PostGolgi yeast = growth inhibition of a yeast mutant, post-Golgi transport screen | post-Golgi transport phenotypic cell assay | inhibition, % at 10 µM | hit rate 0.9% among 98,000 | AID 739;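 note: yeast cells grown in 1536-well plates; yeast grown about 18 h at 30C before absorbance read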
# PostGolgi ctrl = yeast control strain growth, post-Golgi counter-screen | efflux-deficient yeast background strain, growth absorbance A615, 16 h | inhibition, % at 10 µM | hit rate 5% among 98,000 | AID 738
# tolC growth inh = blocks growth of E. coli BW25113 tolC mutant. OD615. growth inhibition, % at 10 µM (by protocol). hit rate 2.2% among 65,000. AID 573;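 active = growth inhibition at or above a cutoff equal to the mean over every tested compound plus 3 SD, cut at about 60% in these data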;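 note: growth measured after 20 h incubation at 37 °C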
#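 Signal: optical density read at 615 nm; Assay system: E. coli ΔtolC::kan strain BW25113; Times: 20 h incubation with compound, 37 °C; Dosing: 10 µM final, single dose.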
# Hits are given with their value; i = inactive; nt = not tested or not shown. Cut-off read from the data, not from the text of the source, unless noted: active = inhibition above about 30%; inactive = the rest.
SMILES,E coli WT exp,HePTP inh,PLAP act,PostGolgi yeast,PostGolgi ctrl,tolC growth inh
CS(=O)(=O)N(CC(=O)O)c1ccc(Oc2ccccc2)cc1,i,i,i,i,36,i
CCc1nnc(NS(=O)(=O)c2ccc(N/C=C\C(=O)c3ccc4c(c3)OCO4)cc2)s1,nt,i,nt,nt,nt,nt
CCCOc1ccc(/C(O)=C2/C(=O)C(=O)N(CCCOC)C2c2cccnc2)cc1 (stereo unspecified),i,i,i,i,i,i
COc1ccccc1Nc1nc(N)nc(CSc2ncccn2)n1,i,i,i,i,32,i
CC1(C)CC(=O)C2=C(C1)OC(N)=C(C#N)C21C(=O)N(Cc2ccccc2Cl)c2ccccc21 (stereo unspecified),i,nt,i,i,i,nt
O=S(=O)(NCc1csc(-c2cccnc2)n1)c1ccc(Cl)s1,i,nt,i,i,i,nt
N/C(Cc1ccc(Cl)cc1Cl)=N\OC(=O)c1cccs1,i,nt,i,i,58,nt
Cc1cccc(N2CC(c3nc4ccccc4n3C)CC2=O)c1C (stereo unspecified),nt,i,nt,nt,nt,100
Cc1nnc2n1NC(c1ccc(Cl)cc1)C(C(=O)N(C)C1CCCCC1)S2 (stereo unspecified),i,i,2.2,i,i,i
Clc1ccc(-n2ncc3c(NCc4ccco4)ncnc32)cc1,i,i,nt,i,i,i
COCCOC(=O)C1=C(N)Oc2c(oc(CO)cc2=O)C1c1ccccc1F (stereo unspecified),i,nt,i,i,i,nt
Oc1ccccc1-c1nc(NCC2CCCO2)c2ccccc2n1 (stereo unspecified),i,i,i,i,56,66
Cc1cc(-n2[nH]c(C)c(C)c2=O)nc(-c2ccccc2O)n1,nt,i,2.5,nt,nt,i
CCOC(=O)c1cnc(-n2nc(C)cc2C)nc1Nc1ccc(N(C)C)cc1,i,i,nt,i,i,78
Cc1nnc(NC(=O)c2c(-c3ccccc3)noc2C)s1,i,nt,i,i,i,nt
COC(=O)c1cc(OC)c(OC)cc1NC(=O)Nc1ccccc1OC,i,i,i,i,i,i
Cc1cc2c(cc1C)CSC(c1c(O)ccc3ccccc13)SC2,i,nt,i,103,100,nt
CCN(CC)c1nc2ccccc2nc1C(C#N)C(=O)NCCc1ccccc1 (stereo unspecified),i,i,i,i,32.9,i
CCn1c(C2CC(=O)N(c3cc(C)cc(C)c3)C2)nc2ccccc21 (stereo unspecified),i,i,i,i,i,i
COc1nc(-c2ccccc2)cc(-c2ccc(OC)c(OC)c2)n1,i,i,i,i,38,i
Cc1ccc(Nc2nc(N)nc(CSc3nc4ccccc4s3)n2)cc1,i,nt,i,i,51,nt
COc1ccc(Br)cc1C(=O)Nc1cccc(NC(=O)c2ccco2)c1,i,i,i,i,49,i
COc1ccc(-n2c(SCC(=O)Nc3ccc4c(c3)OCO4)nc3ccccc3c2=O)cc1,i,i,i,i,54,i
O=C(CSc1nc2cc3ccccc3cc2[nH]1)Nc1ccc(F)cc1,i,nt,i,i,54.7,nt
COc1c(C)cc(Br)cc1C(=O)Nc1cccc(NC(=O)c2ccco2)c1,i,i,i,31,56,74
SMILES,E coli WT exp,HePTP inh,PLAP act,PostGolgi yeast,PostGolgi ctrl,tolC growth inh
CCN(CC)c1ccc2c(Cl)c(Br)c(=O)oc2c1,i,i,i,i,i,i
COc1cccc(Oc2nnnn2-c2ccccc2)c1,i,i,i,i,i,i
Cc1cc(C)n(-c2nc(NC(C)C)nc(NC(C)C)n2)n1,i,i,i,i,i,88
CCOC(=O)c1cc2c3ccccc3n(CC)c2nc1N,i,i,i,i,i,nt
Cc1ccc(C(=O)Nc2ccc(S(=O)(=O)N3CCc4ccccc4C3)cc2)o1,i,i,i,i,48,i
Cc1ccc(S(=O)(=O)Cc2ccc(C(=O)NCc3ccc4c(c3)OCO4)o2)cc1,i,i,i,i,34,i
CN1C(=O)NC(c2cccc(O)c2)C(C(=O)c2cccs2)C1(O)C(F)(F)F (stereo unspecified),75,i,i,i,i,i
COc1ccc2oc(=O)c(-c3nnc(NCc4ccco4)s3)cc2c1,i,i,i,40,i,i
COC(=O)c1ccccc1NC(=S)NC(=O)C1CC1,i,nt,i,i,i,nt
c1ccc2c(c1)CCN(c1nc3cc4c(cc3s1)OCCO4)C2,i,i,i,i,i,65
O=C(C1CCCO1)N1CCN(C(c2ccccc2)c2ccccc2)CC1 (stereo unspecified),i,i,i,i,i,i
COc1ccc(CCNC(=O)CSc2nnc(-c3ccco3)n2-c2ccccc2)cc1OC,nt,i,nt,nt,nt,nt
Nn1c(SC/C=C/c2ccccc2)nnc1-c1ccncc1,i,i,i,i,i,i
OC(COCc1ccccc1)CN1CCN(c2ccccn2)CC1 (stereo unspecified),nt,i,nt,nt,nt,nt
COc1cc2c(cc1OC)C(C(=O)Nc1ccc3c(c1)OCCO3)C1c3ccccc3CCN1C2=O (stereo unspecified),i,i,nt,i,i,i
CCN(CC)C(=O)CN1CCN(c2ccccc2F)CC1,i,i,i,i,i,i
O=C(CSc1n[nH]c(C2CCCC2)n1)NC1CCCC1,i,i,i,i,i,i
CCOC(=O)c1c(-c2ccccc2)oc2ccc(OC)cc12,i,nt,i,i,31,nt
c1ccc(Nc2nc(-c3ccccn3)cs2)cc1,i,i,i,i,i,nt
Cc1ccc(C)c(S(=O)(=O)Nc2ccc(C)c(C)c2)c1,nt,i,nt,nt,nt,nt
Cc1ccc(C(=O)Cn2c(C)cc(C)c(C#N)c2=O)cc1,i,i,i,i,i,i
CSc1nnc2n(C)c3c(c(=O)n12)C1(CCCC1)Cc1ccccc1-3,i,i,i,i,38.4,i
CC(=O)N1CCC2(CC1)C(C#N)=C(N)Oc1n[nH]c(CSc3ccc(C)cc3)c12,i,i,2,i,i,i
Cc1cccc(-c2c3c(=O)n(C)c(=O)n(C)c3cn2C2CCCCC2)c1,i,nt,i,76,i,nt
COC(=O)c1cc2c(=O)n3ccccc3nc2n(Cc2cccnc2)c1=N,nt,i,nt,nt,nt,i
SMILES,E coli WT exp,HePTP inh,PLAP act,PostGolgi yeast,PostGolgi ctrl,tolC growth inh
COc1ccc2cc(CCNC(=O)c3ccc4c(c3)OCO4)c(=O)[nH]c2c1,i,i,i,i,30,i
O=C(NNc1ccccn1)C(=O)NNS(=O)(=O)c1ccc(Cl)cc1,i,nt,2.4,i,31,nt
CSc1nc(N2CCOCC2)c2c3c(sc2n1)CCCC3,i,i,i,i,36,96
CCC(C)(C)n1nnnc1CN(Cc1ccc(Cl)cc1)Cc1ccco1,i,i,i,i,i,81
CCCSc1nnc2n(C)c(=O)c3c4c(sc3n12)CCC4,i,i,i,i,i,i
CCOC(=O)N1CCN(C(=O)c2cc3sccc3n2C)CC1,i,i,i,i,i,i
COc1ccc(-c2c(C)nn(-c3ccccc3)c2N)cc1OC,nt,i,nt,nt,nt,nt
CC(=O)Nc1sc(N)nc1-c1ccccc1,i,i,i,i,i,i
CCOc1ccccc1NC(=O)c1cc(CC(C)C)oc1C,i,i,i,i,i,75
O=[N+]([O-])c1ccc(/C=N/Nc2cc(Cl)nc(-c3ccccc3)n2)cc1,i,nt,i,i,i,nt
Cc1cc(NC(=O)c2cc(-c3cccnc3)nc3c(C)c(C)ccc23)no1,i,i,i,i,i,i

# From PubChem BioAssay
